Reference: ChEMBL document CHEMBL4814031, “In pursuit of a selective hepatocellular carcinoma therapeutic agent: Novel thalidomide derivatives with antiproliferative, antimigratory and STAT3 inhibitory properties” (Eur J Med Chem, 2021)
Calls of active or inactive are those of the source. No cut-off for these calls is given here.

Key:
[1] = Antiproliferative activity against mouse BMOL-T cells assessed as cell growth by measuring doubling time at 10 uM measured every 4 hrs for 3 days by IncuCyte zoom live cell analysis (reference value: 14.3 to 15 hrs); assay type: functional; settings: time 3 day
[2] = Antiproliferative activity against mouse BMOL-NT cells assessed as cell growth by measuring doubling time at 10 uM measured every 4 hrs for 3 days by IncuCyte zoom live cell analysis (reference value: 18 to 19 hrs); assay type: cell-based; settings: 72 h, time 3 day
[3] = Antiproliferative activity against mouse BMOL-T cells assessed as change in doubling time at 10 uM measured every 4 hrs for 3 days by IncuCyte zoom live cell analysis relative to control; assay type: functional; settings: time 3 day
[4] = Antimigratory activity against mouse BMOL-T cells assessed as inhibition of cell migration at 10 uM incubated for 16 hrs by scratch wound healing assay relative to control; assay type: functional
Outline: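 Wound healing in BMOL-T cells plated at 20,000/well in supplemented Williams' E medium and grown 24 h. Wounds made with a Woundmaker, then medium replaced with fresh medium holding compound or 0.1% DMSO vehicle. Live-cell imaging every 2 h over 24 h, read as average wound width (µm). n = 3, SEM.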

[5] = molecular target: Transcription factor p65 (Mus musculus) (UniProt Q04207); experiment: Inhibition of NFkB p65 phosphorylation in mouse BMOL-T cells assessed as change in phosphorylated p65 level at 10 uM incubated for 6 hrs by immunofluorescent assay relative to control; assay type: cell-based; set-up: scale not given: the % may be the effect or the level left
Sequence of Transcription factor p65 (Mus musculus) (Q04207 whole entry): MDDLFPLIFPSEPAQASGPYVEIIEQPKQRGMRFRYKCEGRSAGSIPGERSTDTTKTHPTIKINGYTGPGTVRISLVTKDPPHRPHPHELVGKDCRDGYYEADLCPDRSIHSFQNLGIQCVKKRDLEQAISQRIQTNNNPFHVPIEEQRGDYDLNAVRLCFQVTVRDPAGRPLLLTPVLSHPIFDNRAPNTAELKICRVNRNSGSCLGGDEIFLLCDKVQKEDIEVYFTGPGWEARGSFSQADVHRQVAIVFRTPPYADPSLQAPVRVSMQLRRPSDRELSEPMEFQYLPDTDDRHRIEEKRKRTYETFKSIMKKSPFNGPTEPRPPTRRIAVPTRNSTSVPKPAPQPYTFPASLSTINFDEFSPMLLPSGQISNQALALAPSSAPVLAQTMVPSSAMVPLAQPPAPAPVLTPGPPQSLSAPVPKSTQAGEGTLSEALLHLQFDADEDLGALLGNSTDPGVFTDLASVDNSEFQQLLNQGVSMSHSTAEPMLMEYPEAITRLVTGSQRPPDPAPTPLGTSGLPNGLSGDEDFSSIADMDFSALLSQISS
Outline: (§1)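 BMOL cells in supplemented Williams' E medium were treated 6 h with compound or 0.1% DMSO vehicle. Fixed in 4% PFA, permeabilised with 0.1% Triton X-100, blocked, then incubated 18 h with anti-phospho-p65, -Akt or -STAT3, then secondary antibody 1 h and Hoechst. High-content imaging of per-cell intensity and nuclear:whole-cell ratio. Mean of two experiments, SD.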

[6] = molecular target: T1, Signal transducer and activator of transcription 3 (Mus musculus, UniProt P42227); experiment: Inhibition of STAT3 phosphorylation in mouse BMOL-NT cells assessed as change in phosphorylated STAT3 level at 10 uM incubated for 6 hrs by immunofluorescence assay relative to control; assay type: cell-based; set-up: scale not given: the % may be the effect or the level left; outline: as §1
T1 sequence (P42227 whole entry): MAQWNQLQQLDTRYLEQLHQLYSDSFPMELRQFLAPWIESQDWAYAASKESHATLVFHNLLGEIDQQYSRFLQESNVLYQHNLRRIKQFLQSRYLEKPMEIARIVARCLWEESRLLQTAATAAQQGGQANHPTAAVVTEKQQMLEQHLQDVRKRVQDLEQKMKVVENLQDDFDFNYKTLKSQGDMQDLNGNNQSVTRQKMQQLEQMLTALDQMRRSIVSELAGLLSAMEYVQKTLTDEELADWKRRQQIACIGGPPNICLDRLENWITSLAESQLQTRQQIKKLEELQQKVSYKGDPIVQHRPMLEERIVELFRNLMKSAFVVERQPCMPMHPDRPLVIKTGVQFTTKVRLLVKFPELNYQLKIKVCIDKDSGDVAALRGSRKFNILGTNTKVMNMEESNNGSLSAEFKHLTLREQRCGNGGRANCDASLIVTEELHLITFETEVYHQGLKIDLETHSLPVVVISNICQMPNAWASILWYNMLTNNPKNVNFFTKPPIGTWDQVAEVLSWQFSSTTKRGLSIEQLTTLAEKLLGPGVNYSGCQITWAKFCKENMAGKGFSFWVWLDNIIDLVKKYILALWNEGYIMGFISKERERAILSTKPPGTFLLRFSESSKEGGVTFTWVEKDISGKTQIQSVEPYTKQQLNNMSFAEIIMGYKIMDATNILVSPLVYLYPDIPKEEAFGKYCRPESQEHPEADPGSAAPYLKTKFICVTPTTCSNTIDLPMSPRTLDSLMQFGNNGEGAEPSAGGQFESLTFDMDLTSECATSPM

[7] = Inhibition of Akt phosphorylation in mouse BMOL-NT cells assessed as change in nuclear phosphorylated Akt level at 10 uM incubated for 6 hrs by immunofluorescent assay relative to control; assay type: subcellular, Nucleus; set-up: scale not given: the % may be the effect or the level left; outline: as §1
[8] = system: BMOL-T; experiment: Inhibition of Akt phosphorylation in mouse BMOL-T cells assessed as change in phosphorylated Akt level at 10 uM incubated for 6 hrs by immunofluorescent assay relative to control; assay type: cell-based; set-up: scale not given: the % may be the effect or the level left; outline: as §1
[9] = Inhibition of Akt phosphorylation in mouse BMOL-NT cells assessed as change in phosphorylated Akt level at 10 uM incubated for 6 hrs by immunofluorescent assay relative to control; assay type: cell-based; set-up: scale not given: the % may be the effect or the level left; outline: as §1
[10] = molecular target: T2, Transcription factor p65 (Mus musculus, UniProt Q04207); experiment: Inhibition of NFkB p65 phosphorylation in mouse BMOL-NT cells assessed as change in phosphorylated p65 level at 10 uM incubated for 6 hrs by immunofluorescent assay relative to control; assay type: cell-based; set-up: scale not given: the % may be the effect or the level left; outline: as §1
T2 sequence (Q04207 whole entry): as the sequence (Q04207 whole entry) above

[11] = molecular target: Transcription factor p65 (Mus musculus) (UniProt Q04207); experiment: Inhibition of NFkB p65 nuclear translocation in mouse BMOL-T cells assessed as change in nuclear p65 level at 10 uM incubated for 6 hrs by immunofluorescent assay relative to control; assay type: subcellular; set-up: scale not given: the % may be the effect or the level left; settings: Nucleus; outline: as §1
[12] = molecular target: Signal transducer and activator of transcription 3 (Mus musculus) (UniProt P42227); experiment: Inhibition of STAT3 phosphorylation in mouse BMOL-T cells assessed as change in nuclear phosphorylated STAT3 level at 10 uM incubated for 6 hrs by immunofluorescence assay relative to control; assay type: subcellular; set-up: scale not given: the % may be the effect or the level left; settings: Nucleus; outline: as §1
Sequence of Signal transducer and activator of transcription 3 (Mus musculus) (P42227 whole entry): as the sequence (P42227 whole entry) above

[13] = molecular target: T2, Transcription factor p65; experiment: Inhibition of NFkB p65 nuclear translocation in mouse BMOL-NT cells assessed as change in nuclear p65 level at 10 uM incubated for 6 hrs by immunofluorescent assay relative to control; assay type: subcellular, Nucleus; set-up: scale not given: the % may be the effect or the level left; outline: as §1
[14] = molecular target: Signal transducer and activator of transcription 3 (Mus musculus) (UniProt P42227); experiment: Inhibition of STAT3 phosphorylation in mouse BMOL-T cells assessed as change in phosphorylated STAT3 level at 10 uM incubated for 6 hrs by immunofluorescence assay relative to control; assay type: cell-based; set-up: scale not given: the % may be the effect or the level left; outline: as §1
[15] = system: BMOL-T; experiment: Inhibition of Akt phosphorylation in mouse BMOL-T cells assessed as change in nuclear phosphorylated Akt level at 10 uM incubated for 6 hrs by immunofluorescent assay relative to control; assay type: subcellular; set-up: scale not given: the % may be the effect or the level left; settings: Nucleus; outline: as §1
[16] = molecular target: T1, Signal transducer and activator of transcription 3; experiment: Inhibition of STAT3 phosphorylation in mouse BMOL-NT cells assessed as change in nuclear phosphorylated STAT3 level at 10 uM incubated for 6 hrs by immunofluorescence assay relative to control; assay type: subcellular, Nucleus; set-up: scale not given: the % may be the effect or the level left; outline: as §1
[17] = system: BMOL-T; experiment: Effect on STAT3 expression in mouse BMOL-T cells at 10 uM by AlphaLISA assay; assay type: functional, cell-based
Outline: (§2)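 AlphaLISA in BMOL-T cells treated at 10 µM with 0.1% DMSO vehicle as control. Read as normalised fluorescence for total STAT3, or as the ratio of total STAT3 to p-STAT3. n ≥ 3, SEM. Significance by ANOVA with Dunnett's test.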

[18] = Antiproliferative activity against mouse BMOL-NT cells assessed as change in doubling time at 10 uM measured every 4 hrs for 3 days by IncuCyte zoom live cell analysis relative to control; assay type: cell-based; settings: 72 h, time 3 day
[19] = system: BMOL-T; experiment: Antiproliferative activity against mouse BMOL-T cells assessed as cell growth inhibition at 10 uM measured every 4 hrs for 3 days by IncuCyte zoom live cell analysis relative to control; assay type: functional; settings: time 3.0 day
[20] = Antiproliferative activity against mouse BMOL-NT cells assessed as cell growth inhibition at 10 uM measured every 4 hrs for 3 days by IncuCyte zoom live cell analysis relative to control; assay type: cell-based; settings: time 3 day; for inhibition at 72 h, 10 µM: BMOL-NT cells
[21] = molecular target: Signal transducer and activator of transcription 3 (Mus musculus) (UniProt P42227); experiment: Inhibition of STAT3 phosphorylation in mouse BMOL-T cells at 10 uM by AlphaLISA assay; assay type: cell-based; outline: as §2

Row | SMILES | Time [1] | Time [2] | Activity [3] | Activity [19] | also measured
1 | CC(C)c1ccc(Nc2ccc3c(c2)C(=O)N(C2CCC(=O)NC2=O)C3=O)cc1 (stereo unspecified) | 14.1 h | 17.2 h | 3% | – | –
2 | Nc1cccc2c1CN(C1CCC(=O)NC1=O)C2=O (stereo unspecified) [LENALIDOMIDE] | 15 h | 18 h | – | – | inhibition at 10 µM [4]: 20%; Activity [5]: -5%; Activity [6]: 2%; Activity [7]: -6%; Activity [8]: -9%; Activity [9]: 0%; Activity [10]: 13%; Activity [11]: 7%; Activity [12]: 3%; Activity [13]: -9%; Activity [14]: -4%; Activity [15]: -16%; Activity [16]: -3%; Activity [17]: inactive
3 | CC(C)c1ccc(S(=O)(=O)c2cccc3c2C(=O)N(C2CCC(=O)NC2=O)C3=O)cc1 (stereo unspecified) | 14.9 h | 17.4 h | 3% | – | Activity [18]: 3%
4 | COc1ccc(Nc2cccc3c2C(=O)N(C2CCC(=O)NC2=O)C3=O)cc1 (stereo unspecified) | – | – | – | Active | –
5 | CCc1ccc(Nc2cccc3c2C(=O)N(C2CCC(=O)NC2=O)C3=O)cc1 (stereo unspecified) | – | – | – | Active | inhibition at 72 h, 10 µM [20]: ≤ 10%
6 | Cc1ccccc1Nc1cccc2c1C(=O)N(C1CCC(=O)NC1=O)C2=O (stereo unspecified) | – | – | – | inactive | –
7 | CN(C)c1ccc(Nc2cccc3c2C(=O)N(C2CCC(=O)NC2=O)C3=O)cc1 (stereo unspecified) | – | – | – | Active | –
8 | O=C1CCC(N2C(=O)c3ccc(Nc4ccccc4)cc3C2=O)C(=O)N1 (stereo unspecified) | 14.7 h | 17.4 h | 4% | – | –
9 | CC(C)c1ccc(Sc2cccc3c2C(=O)N(C2CCC(=O)NC2=O)C3=O)cc1 (stereo unspecified) | 16.2 h | 17.2 h | 19% | – | Activity [18]: 3%
10 | CN1C(=O)CCC(N2C(=O)c3cccc(Sc4ccc(C(C)(C)C)cc4)c3C2=O)C1=O (stereo unspecified) | 16.3 h | 24 h | 14% | – | Activity [18]: 26%; inhibition [21]: inactive; Activity [17]: inactive
11 | CCCCc1ccc(Nc2cccc3c2C(=O)N(C2CCC(=O)NC2=O)C3=O)cc1 (stereo unspecified) | – | – | – | Active | inhibition at 72 h, 10 µM [20]: ≤ 10%
12 | Cc1ccc(Nc2cccc3c2C(=O)N(C2CCC(=O)NC2=O)C3=O)cc1 (stereo unspecified) | – | – | – | inactive | –
13 | O=C1CCC(N2C(=O)c3cccc(Oc4ccccc4)c3C2=O)C(=O)N1 (stereo unspecified) | 14.3 h | 16.9 h | 6% | – | –
14 | O=C1CCC(N2C(=O)c3cccc(Nc4ccccn4)c3C2=O)C(=O)N1 (stereo unspecified) | – | – | – | – | Activity ([20]; bmol-nt, 72 h, 10 µM): Toxic
15 | O=C1CCC(N2C(=O)c3cccc(Sc4ccccc4)c3C2=O)C(=O)N1 (stereo unspecified) | 13.8 h | 16.8 h | 2% | – | Activity [18]: 1%
16 | O=C1CCC(N2C(=O)c3cccc(Cc4ccccc4)c3C2=O)C(=O)N1 (stereo unspecified) | 13.8 h | 17.7 h | – | – | Activity [18]: 2%
17 | O=C1CCC(N2C(=O)c3cccc(Sc4ccc(C(F)(F)F)cc4)c3C2=O)C(=O)N1 (stereo unspecified) | – | – | – | inactive | –
